From ChEMBL document CHEMBL1155470, “Colloid formation by drugs in simulated intestinal fluid” (J Med Chem, 2010)
Structures can show the parent of a compound that is named as a salt. Blank lines part the entries; values can stand above or below the compound they belong to. Activity calls are given as the source filed them. The calls are words filed in the database; no cut-off is given here.

Experiments:
[1] = Colloidal aggregation in fed state simulated intestinal fluid assessed as colloid radius at 10 uM by dynamic light scattering assay in presence of 1% DMSO; conditions: simulated gi fluid
Cruzipain [2] = biological target: T1, Cruzipain (Trypanosoma cruzi, UniProt P25779); test: Inhibition of Trypanosoma cruzi cruzaine preincubated for 5 mins before substrate addition by fluorescence assay in absence of Triton X-100
[3] = Colloidal aggregation in fed state simulated intestinal fluid by dynamic light scattering-based beads autocorrelation assay in presence of 1% DMSO; type: physicochemical; conditions: simulated gi fluid
Summary of the method: (§1)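 FeSSIF samples examined by DLS (826.6 nm laser, 90° detector, room temperature), comparing autocorrelation curves with blank FeSSIF. The micelle background was checked with 200 nm calibration beads diluted in FeSSIF. Drug samples were made by diluting DMSO stocks into filtered FeSSIF (15 mM taurocholate, 3.75 mM lecithin).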

Cruzipain [4] = biological target: T1, Cruzipain; test: Inhibition of Trypanosoma cruzi cruzaine preincubated for 5 mins before substrate addition by fluorescence assay in presence of 0.01% Triton X-100
[5] = Colloidal aggregation in fed state simulated intestinal fluid assessed as colloid radius at 50 uM by dynamic light scattering assay in presence of 1% DMSO; type: physicochemical; conditions: simulated gi fluid
Summary of the method: (§2)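 Concentrated DMSO stocks diluted into filtered FeSSIF: blank FeSSIF plus 15 mM sodium taurocholate and 3.75 mM lecithin, dissolved at 37 °C. Final DMSO 1% unless otherwise noted. Particle size by dynamic light scattering at 826.6 nm, detector at 90°, 100% laser power. Values are averages of three or more independent measurements at room temperature.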

[6] = Colloidal aggregation in fed state simulated intestinal fluid assessed as colloid radius at 2.5 uM by dynamic light scattering assay in presence of 1% DMSO; type: physicochemical; conditions: simulated gi fluid; summary of the method: as §2
[7] = Colloidal aggregation in fed state simulated intestinal fluid assessed as colloid radius at 500 uM by dynamic light scattering assay in presence of 1% DMSO; type: physicochemical; conditions: simulated gi fluid; summary of the method: as §2
[8] = Colloidal aggregation in fed state simulated intestinal fluid assessed as colloid radius at 100 uM by dynamic light scattering assay in presence of 1% DMSO; type: physicochemical; conditions: simulated gi fluid; summary of the method: as §2
[9] = Colloidal aggregation in fed state simulated intestinal fluid at 600 uM by dynamic light scattering-based beads autocorrelation assay in presence of 6% DMSO; type: physicochemical; conditions: simulated gi fluid; summary of the method: as §1
[10] = Colloidal aggregation in fed state simulated intestinal fluid assessed as colloid radius at 600 uM by dynamic light scattering assay in presence of 6% DMSO; conditions: simulated gi fluid
[11] = Colloidal aggregation in fed state simulated intestinal fluid by dynamic light scattering assay in presence of 6% DMSO; type: physicochemical; conditions: simulated gi fluid; summary of the method: as §2
[12] = Colloidal aggregation in fed state simulated intestinal fluid assessed as colloid radius at 600 uM by dynamic light scattering assay in presence of 3% DMSO; type: physicochemical; conditions: simulated gi fluid; summary of the method: as §2
[13] = Binding affinity to beta-lactamase AmpC at 700 uM after 30 mins by SDS-PAGE
Summary of the method: (§3)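 Cosedimentation in FeSSIF, with and without 2 μg AmpC β-lactamase added per sample. Samples centrifuged at 16000g for 30 min at room temperature. Supernatant removed completely; pellets resuspended in DMSO plus 50 mM KPi pH 7.0 and run on SDS-PAGE. Protein detected by silver staining. Drug-only pellets included as background controls.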

[14] = Colloidal aggregation in fed state simulated intestinal fluid at 700 uM by transmission electron microscopy in presence of 3% DMSO; type: physicochemical; conditions: simulated gi fluid
Summary of the method: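 Drug DMSO stocks diluted into FeSSIF. Samples adsorbed ~30 s onto glow-discharged formvar/carbon-coated copper grids and negatively stained with 2% ammonium molybdate. Viewed by transmission electron microscopy at 80 kV, standard magnification 25 000, calibrated with catalase crystals and ferritin.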

[15] = Colloidal aggregation in fed state simulated intestinal fluid by dynamic light scattering assay in presence of 3% DMSO; type: physicochemical; conditions: simulated gi fluid; summary of the method: as §2
[16] = Colloidal aggregation in phosphate buffer at 200 uM by transmission electron microscopy in presence of 0.2% DMSO; type: physicochemical
Summary of the method: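 Drug DMSO stocks diluted into 50 mM phosphate buffer. Samples adsorbed ~30 s onto glow-discharged formvar/carbon-coated copper grids and negatively stained with 2% ammonium molybdate. Imaged by transmission electron microscopy at 80 kV, standard magnification 25 000.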

[17] = Colloidal aggregation in fed state simulated intestinal fluid by dynamic light scattering assay in presence of 0.5% DMSO; type: physicochemical; conditions: simulated gi fluid; summary of the method: as §2
[18] = Aggregation-based binding affinity to beta-lactamase AmpC at 700 uM in fed state simulated intestinal fluid after 30 mins by silver staining in presence of 3% DMSO; summary of the method: as §3
[19] = Colloidal aggregation in fed state simulated intestinal fluid by dynamic light scattering assay in presence of 0.2% DMSO; type: physicochemical; conditions: simulated gi fluid; summary of the method: as §2
[20] = Colloidal aggregation in fed state simulated intestinal fluid assessed as colloid radius at 5 uM by dynamic light scattering assay in presence of 1% DMSO; type: physicochemical; conditions: simulated gi fluid; summary of the method: as §2
[21] = Colloidal aggregation in fed state simulated intestinal fluid assessed as colloid radius at 20 uM by dynamic light scattering assay in presence of 0.2% DMSO; type: physicochemical; conditions: simulated gi fluid; summary of the method: as §2

T1 sequence (P25779 whole entry): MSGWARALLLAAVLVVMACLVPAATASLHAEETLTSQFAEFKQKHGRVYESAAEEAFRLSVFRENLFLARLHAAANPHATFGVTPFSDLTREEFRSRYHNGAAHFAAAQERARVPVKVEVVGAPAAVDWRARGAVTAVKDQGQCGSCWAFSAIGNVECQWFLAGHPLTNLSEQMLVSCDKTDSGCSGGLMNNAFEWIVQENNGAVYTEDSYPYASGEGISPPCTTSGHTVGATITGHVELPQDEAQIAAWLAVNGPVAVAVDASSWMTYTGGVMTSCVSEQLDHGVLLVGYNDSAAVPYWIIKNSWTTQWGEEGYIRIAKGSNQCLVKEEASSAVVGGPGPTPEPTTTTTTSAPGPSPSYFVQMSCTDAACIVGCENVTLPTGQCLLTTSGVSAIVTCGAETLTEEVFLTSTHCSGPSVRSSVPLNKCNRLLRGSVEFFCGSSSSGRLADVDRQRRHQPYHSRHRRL

Activity [1]: 104.1 nm
IC50 (Cruzipain [2]): 98 µM
Activity [3]: Active
IC50 (Cruzipain [4]): > 400 µM
Activity [5]: 55.7 nm
SMILES: Cc1c(C)c2c(c(C)c1OC(=O)c1cccnc1)CC[C@@](C)(CCC[C@H](C)CCC[C@H](C)CCCC(C)C)O2 (racemic)

IC50 (Cruzipain [2]): 7 µM
IC50 (Cruzipain [4]): 68 µM
Activity [5]: 1167.7 nm
SMILES: O=C(Nc1cccc2c(=O)cc(-c3nnn[nH]3)oc12)c1ccc(OCCCCc2ccccc2)cc1

SMILES: C(=C\c1ccccc1)/CN1CCN(C(c2ccccc2)c2ccccc2)CC1 [CINNARIZINE]
IC50 (Cruzipain [2]): 124 µM
IC50 (Cruzipain [4]): > 300 µM

IC50 (Cruzipain [2]): 6 µM
IC50 (Cruzipain [4]): > 100 µM
Activity [6]: 125.6 nm
SMILES: COC(=O)C1=C(C)NC(C)=C(C(=O)OCCN2CCN(C(c3ccccc3)c3ccccc3)CC2)C1c1cccc([N+](=O)[O-])c1 (centres undefined) [MANIDIPINE 6300]

Activity [7]: 29.2 nm
SMILES: CN(C)CCCN1c2ccccc2Sc2ccc(Cl)cc21.Cl [CHLORPROMAZINE HYDROCHLORIDE]

SMILES: Cc1ccc(NC(=O)c2ccc(CN3CCN(C)CC3)cc2)cc1Nc1nccc(-c2cccnc2)n1 [IMATINIB]
IC50 (Cruzipain [2]): 207 µM
IC50 (Cruzipain [4]): 297 µM
Activity [8]: 118.4 nm

Activity [1]: 356.1 nm
IC50 (Cruzipain [2]): 6 µM
Activity [9]: Active
Activity [10]: 103.7 nm
Activity [11]: 600 µM
IC50 (Cruzipain [4]): 40 µM
SMILES: CC(C)/N=c1\cc2n(-c3ccc(Cl)cc3)c3ccccc3nc-2cc1Nc1ccc(Cl)cc1 [CLOFAZIMINE]

IC50 (Cruzipain [2]): 123 µM
IC50 (Cruzipain [4]): > 300 µM
SMILES: COC(=O)[C@H](c1ccccc1Cl)N1CCc2sccc2C1 [CLOPIDOGREL BISULFATE]

Activity [12]: 62.8 nm
IC50 (Cruzipain [2]): 122 µM
Activity [13]: inactive
Activity [3]: Active
Activity [14]: Active
Activity [15]: 600 µM
IC50 (Cruzipain [4]): > 200 µM
Activity [16]: Active
Activity [8]: 195.1 nm
Activity [17]: 100 µM
Activity [18]: Active
SMILES: CC(C)Nc1cccnc1N1CCN(C(=O)c2cc3cc(NS(C)(=O)=O)ccc3[nH]2)CC1.CS(=O)(=O)O [DELAVIRDINE MESYLATE]

SMILES: CCCCc1oc2ccccc2c1C(=O)c1cc(I)c(OCCN(CC)CC)c(I)c1 [AMIODARONE HYDROCHLORIDE]
IC50 (Cruzipain [2]): 4 µM
IC50 (Cruzipain [4]): 206 µM

IC50 (Cruzipain [2]): 18 µM
Activity [3]: Active
Activity [19]: 20 µM
IC50 (Cruzipain [4]): > 200 µM
Activity [20]: 72.5 nm
Activity [21]: 36.8 nm
SMILES: CC(C)=CCC/C(C)=C/CC/C(C)=C/CC/C(C)=C/CC1=C(C)C(=O)c2ccccc2C1=O [MENATETRENONE]
